Source: PubChem BioAssay
Inconclusive results are not listed.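 How the source made its calls, unless noted: active means inhibition over a set limit, the all-compound mean plus 3 SD, in both replicate runs; inconclusive means over that limit in just one replicate run; inactive means at or under that limit in both runs.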

Key:
[1] = S. cerevisiae growth inhibition in permissive medium (OD615), pilot counter-assay for S. cerevisiae lifespan shortening project, permissive growth control (AID 705;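 active means growth inhibition above 25% in both replicates, a cutoff set 3 SD above the mean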); conditions: OD615, 24 h, at 10 µM, stronger effect = higher value
How it was run: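 Material: engineered DeaD yeast; compound dosing: one dose 10 µM, DMSO 0.25% final; measure: yeast growth inhibition indicated by reduced 24 h OD615; detection: OD615 turbidity read; incubation: cells pre-grown 4 h, then 24 h compound exposure, 30 °C humidified; medium: permissive synthetic complete medium with raffinose and galactose carbon sources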

[2] = S. cerevisiae growth inhibition in restrictive medium, OD615, pilot screen, restrictive growth control, yeast lifespan reduction project (AID 706;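 active means growth inhibition above a set limit, 3 SD over mean compound inhibition, in both replicates, cut at about 43% in these data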;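 further: modified DeaD lifespan yeast strain shifted to restrictive glucose medium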); conditions: OD615, 48 h, at 10 µM, stronger effect = higher value
How it was run: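 material = engineered S. cerevisiae DeaD strain | medium = glucose-based CSMM-D restrictive medium | times = 4 h pre-incubation, 48 h exposure at 30 °C | technique = OD615 absorbance reading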

[3] = doxorubicin toxicity protection in MRP-1 cells – H69AR cells, CellTiter-Glo, duplicate, MRP-1 activator project, pilot screen (AID 807;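 active means viability increase at or above a cutoff of the median across tested compounds plus 3 SD, cut at about 8.5% in these data, passing the limit was not always enough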;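 further: compound pretreatment 18-22 h then 72 h combined with doxorubicin; 0% = doxorubicin alone and 100% = vehicle without doxorubicin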); conditions: H69AR viability with doxorubicin, CellTiter-Glo luminescence; at 10 µM; stronger effect = higher value
[4] = viability of HCT116 without oncogenic beta-catenin – human colon tumor cells, pilot screen (AID 823;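 active means cell viability at or below a set limit in both duplicate runs, the limit being the all-compound median minus 4 SD, cut at about 23% in these data, passing the limit was not always enough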;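 further: 0% = wells killed by 20 µM Hyamine and 100% = untreated DMSO cell wells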); conditions: HCT116 beta-catenin knockout viability, CellTiter-Glo, 60 h; at 10 µM; stronger effect = lower value
[5] = viability of PTEN-null HCT116 cells – cell-based, HCT116 clonal line, CellTiter-Glo, pilot screen (AID 824;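 active means viability at or below 27.92% in each of two runs, the all-compound median minus 4 SD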;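 further: 0% = 20 µM Hyamine control and 100% = vehicle cell control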); conditions: HCT116 PTEN-deleted viability, 60 h, at 10 µM, stronger effect = lower value
[6] = RAM pathway blockade in budding yeast – dse1pr::URA3 reporter, 5-FOA selection, pilot screen (AID 869);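 further: 0% = DMSO wells with no growth and 100% = 10 µM 1-NA-PP1 with full growth; RAM network block rescues cells from 5-FOA so hits raise OD615 growth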; conditions: S. cerevisiae dse1pr::URA3 5-FOA growth, OD615, 2 d; at 10 µM; stronger effect = higher value; strain carries analog-sensitive mutant Cbk1 kinase
[7] = RAM signaling pathway blockade in yeast – S. cerevisiae, Pdr1DBD-CYC8 efflux-inhibited sensitized strain, primary screen (AID 1298;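 active means RAM network inhibition above 8.4% in each of two replicates, 3 SD over the compound average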;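 further: 0% = DMSO untreated cells without growth and 100% = 10 µM 1-NA-PP1 full growth; higher means more yeast growth rescued from 5-FOA killing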); conditions: S. cerevisiae cbk1-as DSE1-URA3 strain, 5-FOA growth OD615, 2 d; at 50 µM; stronger effect = higher value

CCCc1cc(C(=O)N2CCN(C(c3ccccc3)c3ccccc3)CC2)no1
inactive: growth inhibition [1] -10.9% | growth inhibition [2] -6.91% | viability increase [3] 4.46% | viability [4] 98.7% | viability [5] 90.9% | inhibition [6] 0.485% | RAM network inhibition [7] 5.99%

Cc1ccc(C)c(NC(=O)CSc2nc3c(c(=O)n2C)SC(C)C3)c1 (configuration not stated)
inactive: growth inhibition [1] -3.99% | growth inhibition [2] -8.3% | viability increase [3] -3.24% | viability [4] 83.2% | viability [5] 90.8% | inhibition [6] 0.5% | RAM network inhibition [7] 3.86%

COc1ccccc1OCCC(=O)OCC(=O)NC(=O)NC(C)(C)C
inactive: growth inhibition [1] -2.01% | growth inhibition [2] -17.1% | viability increase [3] -1.52% | viability [4] 85.7% | viability [5] 84.3% | inhibition [6] 2.56% | RAM network inhibition [7] 0.79%

CCN(CCNC(=O)CCCn1nc(C)n2c(cc3sccc32)c1=O)c1ccccc1
inactive: growth inhibition [1] -7.8% | growth inhibition [2] -4.82% | viability increase [3] 1.17% | viability [4] 97.2% | viability [5] 93% | inhibition [6] -0.2% | RAM network inhibition [7] 6.63%

CC1CCN(CC(O)COc2cccc(F)c2)CC1 (configuration not stated)
inactive: growth inhibition [1] -14.2% | growth inhibition [2] -6.4% | viability increase [3] -0.94% | viability [4] 96.7% | viability [5] 92.2% | inhibition [6] -0.65% | RAM network inhibition [7] 0.62%

Cc1sc2ncnc(SCC(=O)c3cccs3)c2c1C
inactive: growth inhibition [1] 6.02% | growth inhibition [2] 10.6% | viability increase [3] -1.23% | viability [4] 100% | viability [5] 94.3% | inhibition [6] 0.73% | RAM network inhibition [7] 3.92%

CCc1cccc(Nc2cc(C)nc3nc(C)nn23)c1
inactive: growth inhibition [1] -14.3% | growth inhibition [2] -3.76% | viability increase [3] -3.25% | viability [4] 96.7% | viability [5] 88.3% | inhibition [6] 2.72% | RAM network inhibition [7] 2.83%

CCOC(=O)N1CCN(C(=O)C2CC(c3ccc(F)cc3)=NO2)CC1 (configuration not stated)
inactive: growth inhibition [1] -5.22% | growth inhibition [2] -10.9% | viability increase [3] 1.33% | viability [4] 104% | viability [5] 108% | inhibition [6] 0.815% | RAM network inhibition [7] 2.2%

CCC(C)N1C(=O)CCC1C(=O)NCc1ccc2c(c1)OCO2 (configuration not stated)
inactive: growth inhibition [1] -0.51% | growth inhibition [2] -0.82% | viability increase [3] -3.05% | viability [4] 102% | viability [5] 97.2% | inhibition [6] 2.33% | RAM network inhibition [7] 4.46%

COc1ccc(C2C(C(=O)NCC3CCCO3)c3cc(OC)c(OC)cc3C(=O)N2C)cc1OC (configuration not stated)
inactive: growth inhibition [1] -13.5% | growth inhibition [2] -13.4% | viability increase [3] -1.75% | viability [4] 92.4% | viability [5] 99.7% | inhibition [6] 1.46% | RAM network inhibition [7] 0.94%

Cc1ccc(CSc2nc3c(c(=O)[nH]c(=O)n3C)n2CCC(C)C)cc1
inactive: growth inhibition [1] -2.01% | growth inhibition [2] -11.3% | viability increase [3] -7.6% | viability [4] 53.1% | viability [5] 51.2% | inhibition [6] 4.83% | RAM network inhibition [7] 7.58%

CCOc1cc(/C=N/O)cc(Br)c1OC
inactive: growth inhibition [1] -1.28% | growth inhibition [2] -18.2% | viability increase [3] -3.13% | viability [4] 106% | viability [5] 97.1% | inhibition [6] 1.22% | RAM network inhibition [7] 5.14%

Nc1c(C(=O)NCc2ccccc2)nnn1Cc1ccccc1
inactive: growth inhibition [1] -6.54% | growth inhibition [2] 4.1% | viability increase [3] 1.95% | viability [4] 99.8% | viability [5] 91.2% | inhibition [6] 1.02% | RAM network inhibition [7] 2.99%

Cc1nn(-c2ccccc2)c2sc(C(=O)n3cccn3)cc12
inactive: growth inhibition [1] -10.7% | growth inhibition [2] -9.12% | viability increase [3] -3.24% | viability [4] 89.8% | viability [5] 92.4% | inhibition [6] 2.99% | RAM network inhibition [7] 8.3%

O=C(Nc1ccccc1)c1ccc(S(=O)(=O)N2CCCCC2)cc1
inactive: growth inhibition [1] 3.41% | growth inhibition [2] -0.37% | viability increase [3] 0.95% | viability [4] 97.8% | viability [5] 82.5% | inhibition [6] 0.395% | RAM network inhibition [7] 2.23%

COCCN(CCOC)Cc1c(C)[nH]c2c(C)c(C)ccc2c1=O
inactive: growth inhibition [1] -16.2% | growth inhibition [2] -9.49% | viability increase [3] -1.96% | viability [4] 96.8% | viability [5] 100% | inhibition [6] 2.54% | RAM network inhibition [7] 3.28%

O=C(NCc1ccc2c(c1)OCO2)C1CC(=O)N(CCc2ccccc2)C1 (configuration not stated)
inactive: growth inhibition [1] 0.26% | growth inhibition [2] 0.755% | viability increase [3] -0.29% | viability [4] 96.1% | viability [5] 95.7% | inhibition [6] 2.38% | RAM network inhibition [7] 2.32%

O=C(COC(=O)C(O)c1ccccc1)c1ccc2c(c1)OCCO2 (configuration not stated)
inactive: growth inhibition [1] -4.38% | growth inhibition [2] -9.29% | viability increase [3] -0.39% | viability [4] 97.1% | viability [5] 106% | inhibition [6] 1.27% | RAM network inhibition [7] 4.89%

COc1cccc(C2C(C(=O)c3ccco3)=C(O)C(=O)N2CCCN2CCOCC2)c1OC (configuration not stated)
inactive: growth inhibition [1] -8.82% | growth inhibition [2] -0.75% | viability increase [3] -3.37% | viability [4] 102% | viability [5] 93.5% | inhibition [6] 1.02% | RAM network inhibition [7] 6.98%

COc1ccc(C2C(C(=O)NCCN3CCOCC3)c3ccccc3C(=O)N2C)cc1OC (configuration not stated)
inactive: growth inhibition [1] -2.92% | growth inhibition [2] -2.97% | viability increase [3] -0.98% | viability [4] 91.5% | viability [5] 100% | inhibition [6] 1.24% | RAM network inhibition [7] 3.26%

CCOc1ccc(Cn2nnc(C(=O)NCc3ccccc3)c2N)cc1
inactive: growth inhibition [1] 2.25% | growth inhibition [2] 3.87% | viability increase [3] 2.17% | viability [4] 93.2% | viability [5] 85.5% | inhibition [6] 0.395% | RAM network inhibition [7] 3.74%

CCCCCN=C(C)c1c(O)c2ccccc2oc1=O
inactive: growth inhibition [1] 1.51% | growth inhibition [2] 1.03% | viability increase [3] 1.19% | viability [4] 94.8% | viability [5] 90.7% | inhibition [6] -0.66% | RAM network inhibition [7] -1.55%

COCCOC(=O)C1=C(C)NC2=C(C(=O)CC(C)(C)C2)C1c1ccc(N(C)C)cc1 (configuration not stated)
inactive: growth inhibition [1] -16.1% | growth inhibition [2] -21.2% | viability increase [3] -0.49% | viability [4] 97.4% | viability [5] 98.3% | inhibition [6] -0.03% | RAM network inhibition [7] 3.6%

CCSc1nnc(NC(=O)CSc2nc3c(c(=O)n2CCOC)SC(C)C3)s1 (configuration not stated)
inactive: growth inhibition [1] -5.35% | growth inhibition [2] -1.1% | viability increase [3] -2.95% | viability [4] 94.1% | viability [5] 94.4% | inhibition [6] 2.09% | RAM network inhibition [7] 7.38%

CCOc1ccc(C2N(c3ccc(OC)cc3)C(=O)C3CCCN32)cc1OC (configuration not stated)
inactive: growth inhibition [1] -1.7% | growth inhibition [2] -0.11% | viability increase [3] -2.39% | viability [4] 98.7% | viability [5] 101% | inhibition [6] 1.57% | RAM network inhibition [7] 3%

COc1ccc(CN2CCN(C(=O)c3cccs3)CC2)cc1Br
inactive: growth inhibition [1] -11.5% | growth inhibition [2] -13.4% | viability increase [3] -1.27% | viability [4] 85.4% | viability [5] 87.9% | inhibition [6] 0.72% | RAM network inhibition [7] 2.53%

N=c1c2c3c(sc2nc2n1CCCCC2)CCCCC3
inactive: growth inhibition [1] -5.75% | growth inhibition [2] -13.7% | viability increase [3] -5.46% | viability [4] 67.7% | viability [5] 71.7% | inhibition [6] 0.715% | RAM network inhibition [7] 5.69%

CN1CCN(Cc2c(O)ccc3occ(C(=O)c4ccccc4)c23)CC1
inactive: growth inhibition [1] -13% | growth inhibition [2] -16.2% | viability increase [3] -4% | viability [4] 73% | viability [5] 79% | inhibition [6] 1.56% | RAM network inhibition [7] 7.8%

COc1cc(=O)[nH]c(=O)n1C(=O)Cc1ccccc1
inactive: growth inhibition [1] -1.48% | growth inhibition [2] -1.73% | viability increase [3] 0% | viability [4] 97.4% | viability [5] 104% | inhibition [6] -0.145% | RAM network inhibition [7] 4.08%

CCCc1cc(C(=O)Nc2cccnc2)no1
inactive: growth inhibition [1] 0.43% | growth inhibition [2] -0.16% | viability increase [3] -1.86% | viability [4] 100% | viability [5] 94.9% | inhibition [6] 0.915% | RAM network inhibition [7] -0.87%

O=C(COc1ccccc1)Nc1nnc(-c2ccccc2)o1
inactive: growth inhibition [1] -5.84% | growth inhibition [2] 4.22% | viability increase [3] 0.2% | viability [4] 104% | viability [5] 94.1% | inhibition [6] 1.29% | RAM network inhibition [7] -1.25%

COCCCN(C(=O)Nc1ccc(C)c(C)c1)C(C)c1ccccn1 (configuration not stated)
inactive: growth inhibition [1] 2.01% | growth inhibition [2] 11.8% | viability increase [3] -1.65% | viability [4] 102% | viability [5] 89.8% | inhibition [6] 2.15% | RAM network inhibition [7] 5.96%

Cc1ccnc(N2C(=O)c3ccccc3C2Nc2cccc(C)c2C)c1 (configuration not stated)
inactive: growth inhibition [1] -14% | growth inhibition [2] -0.8% | viability increase [3] 0.92% | viability [4] 92% | viability [5] 87.1% | inhibition [6] 1.32% | RAM network inhibition [7] 6.56%

CC(=O)NC(C)c1nc2ccccc2n1Cc1ccccc1F (configuration not stated)
inactive: growth inhibition [1] -5.38% | growth inhibition [2] -3.36% | viability increase [3] 0.25% | viability [4] 102% | viability [5] 93.8% | inhibition [6] 3.67% | RAM network inhibition [7] 5.71%

Cn1ccnc1-c1nc2ccccc2[nH]c1=O
inactive: growth inhibition [1] -6.04% | growth inhibition [2] -15.6% | viability increase [3] -1.95% | viability [4] 101% | viability [5] 95.5% | inhibition [6] -0.695% | RAM network inhibition [7] -0.73%

CC(C)CC(NC(=O)c1ccco1)C(=O)Nc1ccc2c(c1)OCCO2 (configuration not stated)
inactive: growth inhibition [1] 6.21% | growth inhibition [2] 1.03% | viability increase [3] -1.38% | viability [4] 104% | viability [5] 105% | inhibition [6] -0.32% | RAM network inhibition [7] 1.72%
